Data reported in ChEMBL document CHEMBL4373711, “Development of 3,5-Dinitrophenyl-Containing 1,2,4-Triazoles and Their Trifluoromethyl Analogues as Highly Efficient Antitubercular Agents Inhibiting Decaprenylphosphoryl-β-d-ribofuranose 2'-Oxidase” (J Med Chem, 2019).
pIC50: −log10 of the molar value. ≈ marks a conversion by molar mass, not a printed value. Calls of active or inactive are those of the source. The rule behind the calls is not given here.

What was measured:
A-431 = test: Cytotoxicity against human A431 cells assessed as reduction in cell viability after 48 hrs by CellTiter 96 aqueous one solution assay; format: cell-based; conditions: A-431, 48 h
Mycobacterium avium [1] = test: Antimycobacterial activity against Mycobacterium avium CNCTC My 330/88 after 14 days; format: functional; conditions: CNCTC My 330/88, 336 h
Summary of the method: (§1)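 M. avium was tested by microdilution in Šula's semisynthetic medium, with compounds dissolved in DMSO and serially diluted from 1000 down to 1. Inoculum was a 1.0 McFarland suspension diluted 10-5. Plates were incubated at 37 °C and read at 14 and 21 days. […] Isoniazid and rifampicin served as standards.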

Candida tropicalis = test: Antifungal activity against Candida tropicalis ATCC 750 CCM 8264 at highest concentration measured after 24 to 48 hrs by alamar blue dye based broth microdilution assay; format: functional, organism-based
Mycobacterium avium [2] = test: Antimycobacterial activity against Mycobacterium avium CNCTC My 330/88 after 21 days; format: functional; conditions: CNCTC My 330/88, 504 h; summary of the method: as §1
[3] = Genotoxicity in Salmonella typhimurium TA100 at 30 uM in presence of rat liver S9 fraction by Ames test; format: toxicity, subcellular; conditions: salmonella enterica subsp. enterica serovar typhimurium, s9, 30 µM
Summary of the method: (§2)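 Microplate fluctuation Ames reverse-mutation test following kit instructions; TA98 detects frameshift and TA100 base-exchange mutations. Compound at 30 µM final with Aroclor-1254-induced rat liver S9 plus cofactors.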

Pseudomonas aeruginosa = test: Antibacterial activity against Pseudomonas aeruginosa ATCC 27853 CCM 3955 at highest concentration measured after 24 to 48 hrs by alamar blue dye based broth microdilution assay; format: functional, organism-based
[4] = test system: Mycobacterium tuberculosis; test: Antimycobacterial activity against Mycobacterium tuberculosis H37Rv CNCTC My 331/88 after 21 days; format: functional; conditions: H37Rv CNCTC My 331/88, 504 h
Summary of the method: (§3)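 M. tuberculosis strains (H37Rv and clinical MDR/XDR isolates) tested by microdilution in Šula's semisynthetic medium. Compounds were dissolved in DMSO and tested at 32 to 0.03 µM in twofold steps. Inoculum was a 1.0 McFarland suspension diluted 10-3. Plates were incubated at 37 °C and read at 14 and 21 days.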

Mycobacterium kansasii [5] = test: Antimycobacterial activity against Mycobacterium kansasii 6509/96 after 7 days; format: functional; conditions: 6509/96, 168 h
Summary of the method: (§4)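 Microdilution in Šula's semisynthetic medium; compounds in DMSO at 32–0.03 µM. Inoculum from 1.0 McFarland suspension diluted 10-4. […] Isoniazid and rifampicin as reference drugs.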

Escherichia coli = test: Antibacterial activity against Escherichia coli ATCC 25922 CCM 3954 at highest concentration measured after 24 to 48 hrs by alamar blue dye based broth microdilution assay; format: functional, organism-based
[6] = test system: Staphylococcus epidermidis; test: Antibacterial activity against Staphylococcus epidermidis at highest concentration measured after 24 to 48 hrs by alamar blue dye based broth microdilution assay; format: functional, organism-based
Mycobacterium kansasii [7] = test: Antimycobacterial activity against Mycobacterium kansasii CNCTC My 235/80 after 21 days; format: functional; conditions: CNCTC My 235/80, 504 h; summary of the method: as §4
Candida albicans = test: Antifungal activity against Candida albicans ATCC 24433 CCM 8320 at highest concentration measured after 24 to 48 hrs by alamar blue dye based broth microdilution assay; format: functional, organism-based
Klebsiella pneumoniae = test: Antibacterial activity against Klebsiella pneumoniae at highest concentration measured after 24 to 48 hrs by alamar blue dye based broth microdilution assay; format: functional, organism-based
Candida parapsilosis = test: Antifungal activity against Candida parapsilosis ATCC 22019 CCM 8260 at highest concentration measured after 24 to 48 hrs by alamar blue dye based broth microdilution assay; format: functional, organism-based
Aspergillus flavus = test: Antifungal activity against Aspergillus flavus CCM 8363 at highest concentration measured after 24 to 48 hrs by alamar blue dye based broth microdilution assay; format: functional, organism-based
[8] = test system: Mycobacterium tuberculosis; test: Antimycobacterial activity against XDR Mycobacterium tuberculosis Praha 131 after 21 days; format: functional; conditions: Praha 131, 504 h; summary of the method: as §3
Mycobacterium kansasii [9] = test: Antimycobacterial activity against Mycobacterium kansasii 6509/96 after 14 days; format: functional; conditions: 6509/96, 336 h; summary of the method: as §4
HepG2 = test: Cytotoxicity against human HepG2 cells assessed as reduction in cell viability after 48 hrs by CellTiter 96 aqueous one solution assay; format: cell-based; conditions: HepG2, 48 h
Serratia marcescens = test: Antibacterial activity against Serratia marcescens at highest concentration measured after 24 to 48 hrs by alamar blue dye based broth microdilution assay; format: functional, organism-based
[10] = Cytotoxicity against human HepG2 cells assessed as cell viability at 30 uM after 48 hrs by CellTiter 96 aqueous one solution assay relative to control; format: cell-based; conditions: read-out: Activity
Summary of the method: (§5)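 HepG2 (DMEM, 10% FBS, 1 mM pyruvate) or A431 (DMEM, 10% FBS) seeded 10,000 cells/well, 24 h at 37 °C, 5% CO2, then 30 µM compound for 48 h. MTS reagent 60 min, absorbance 490 nm, background subtracted; 0.1% DMSO vehicle = 100%, 10% SDS = 0% viability.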

Lichtheimia corymbifera = test: Antifungal activity against Lichtheimia corymbifera CCM 8077 at highest concentration measured after 24 to 48 hrs by alamar blue dye based broth microdilution assay; format: functional, organism-based
[11] = test system: Mycobacterium tuberculosis; test: Antimycobacterial activity against Mycobacterium tuberculosis H37Rv CNCTC My 331/88 after 14 days; format: functional; conditions: H37Rv CNCTC My 331/88, 336 h; summary of the method: as §3
[12] = test system: Trichophyton interdigitale; test: Antifungal activity against Trichophyton interdigitale ATCC 9533 CCM 8377 at highest concentration measured after 72 to 120 hrs by alamar blue dye based broth microdilution assay; format: functional
Mycobacterium kansasii [13] = test: Antimycobacterial activity against Mycobacterium kansasii 6509/96 after 21 days; format: functional; conditions: 6509/96, 504 h; summary of the method: as §4
Aspergillus fumigatus = test: Antifungal activity against Aspergillus fumigatus ATCC 204305 at highest concentration measured after 24 to 48 hrs by alamar blue dye based broth microdilution assay; format: functional, organism-based
Staphylococcus aureus [14] = test: Antibacterial activity against Staphylococcus aureus subsp. aureus ATCC 29213 CCM 4223 at highest concentration measured after 24 to 48 hrs by alamar blue dye based broth microdilution assay; format: functional, organism-based
Mycobacterium kansasii [15] = test: Antimycobacterial activity against Mycobacterium kansasii CNCTC My 235/80 after 14 days; format: functional; conditions: CNCTC My 235/80, 336 h; summary of the method: as §4
Mycobacterium kansasii [16] = test: Antimycobacterial activity against Mycobacterium kansasii CNCTC My 235/80 after 7 days; format: functional; conditions: CNCTC My 235/80, 168 h; summary of the method: as §4
[17] = test system: Mycobacterium tuberculosis; test: Antimycobacterial activity against XDR Mycobacterium tuberculosis Praha 131 after 14 days; format: functional; conditions: Praha 131, 336 h; summary of the method: as §3
Pichia kudriavzevii = test: Antifungal activity against Candida krusei ATCC 6258 CCM8271 at highest concentration measured after 24 to 48 hrs by alamar blue dye based broth microdilution assay; format: functional, organism-based
Staphylococcus aureus [18] = test: Antibacterial activity against methicillin-resistant Staphylococcus aureus subsp. aureus ATCC 43300 CCM 4750 at highest concentration measured after 24 to 48 hrs by alamar blue dye based broth microdilution assay; format: functional, organism-based
Enterococcus faecalis = test: Antibacterial activity against Enterococcus faecalis ATCC 29212 CCM 4224 at highest concentration measured after 24 to 48 hrs by alamar blue dye based broth microdilution assay; format: functional, organism-based
[19] = Genotoxicity in Salmonella typhimurium TA98 at 30 uM in presence of rat liver S9 fraction by Ames test; format: toxicity, subcellular; conditions: salmonella enterica subsp. enterica serovar typhimurium, s9, 30 µM; summary of the method: as §2
[20] = Cytotoxicity against human A431 cells assessed as cell viability at 30 uM after 48 hrs by CellTiter 96 aqueous one solution assay relative to control; format: cell-based, A-431; conditions: read-out: Activity; summary of the method: as §5
[21] = test system: Mycobacterium tuberculosis; test: Antitubercular activity against Mycobacterium tuberculosis H37Rv; format: functional

| SMILES | pIC50 (A-431) | MIC99 (Mycobacterium avium [1]) [µM] | Activity (Candida tropicalis) | MIC99 (Mycobacterium avium [2]) [µM] | Activity [3] | Activity (Pseudomonas aeruginosa) | MIC99 [4] [µM] | MIC99 (Mycobacterium kansasii [5]) [µM] | Activity (Escherichia coli) | Activity [6] | MIC99 (Mycobacterium kansasii [7]) [µM] | Activity (Candida albicans) | Activity (Klebsiella pneumoniae) | Activity (Candida parapsilosis) | Activity (Aspergillus flavus) | MIC99 [8] [µM] | MIC99 (Mycobacterium kansasii [9]) [µM] | pIC50 (HepG2) | Activity (Serratia marcescens) | viability at 48 h, 30 µM [10] [%] | further results |
| --- | --- | --- | --- | --- | --- | --- | --- | --- | --- | --- | --- | --- | --- | --- | --- | --- | --- | --- | --- | --- | --- |
| Cn1c(SCc2ccc(Cl)cc2)nnc1-c1cc([N+](=O)[O-])cc([N+](=O)[O-])c1 | < 4.52 | 8 (≈ 3.25 µg/mL) | inactive | 8 (≈ 3.25 µg/mL) | Non-Toxic | inactive | 0.125 (≈ 0.0507 µg/mL) | 0.125 (≈ 0.0507 µg/mL) | inactive | inactive | 0.5 (≈ 0.203 µg/mL) | inactive | inactive | inactive | inactive | 0.125 (≈ 0.0507 µg/mL) | 0.25 (≈ 0.101 µg/mL) | < 4.52 | inactive | 104 | Activity (Lichtheimia corymbifera): inactive; MIC99 [11]: 0.125 µM (≈ 0.0507 µg/mL); Activity [12]: inactive; MIC99 (Mycobacterium kansasii [13]): 0.5 µM (≈ 0.203 µg/mL); Activity (Aspergillus fumigatus): inactive; Activity (Staphylococcus aureus [14]): inactive; MIC99 (Mycobacterium kansasii [15]): 0.5 µM (≈ 0.203 µg/mL); MIC99 (Mycobacterium kansasii [16]): 0.25 µM (≈ 0.101 µg/mL); MIC99 [17]: 0.125 µM (≈ 0.0507 µg/mL); Activity (Pichia kudriavzevii): inactive; Activity (Staphylococcus aureus [18]): inactive; Activity (Enterococcus faecalis): inactive; Activity [19]: Non-Toxic; viability at 48 h, 30 µM [20]: 85% |
| C[C@]1(COc2ccc(N3CCC(Oc4ccc(OC(F)(F)F)cc4)CC3)cc2)Cn2cc([N+](=O)[O-])nc2O1 | – | – | – | – | – | – | – | – | – | – | – | – | – | – | – | – | – | – | – | – | MIC [21]: 0.023 µM (≈ 0.0123 µg/mL) |
| O=[N+]([O-])c1cc(-c2nnc(SCc3ccc(Cl)cc3)n2Cc2ccccc2)cc([N+](=O)[O-])c1 | < 4.52 | 62 (≈ 29.9 µg/mL) | inactive | 62 (≈ 29.9 µg/mL) | Non-Toxic | inactive | 0.25 (≈ 0.12 µg/mL) | 0.06 (≈ 0.0289 µg/mL) | inactive | inactive | 0.5 (≈ 0.241 µg/mL) | inactive | inactive | inactive | inactive | 0.25 (≈ 0.12 µg/mL) | 0.125 (≈ 0.0602 µg/mL) | < 4.52 | inactive | 105 | Activity (Lichtheimia corymbifera): inactive; MIC99 [11]: 0.125 µM (≈ 0.0602 µg/mL); Activity [12]: inactive; MIC99 (Mycobacterium kansasii [13]): 0.125 µM (≈ 0.0602 µg/mL); Activity (Aspergillus fumigatus): inactive; Activity (Staphylococcus aureus [14]): inactive; MIC99 (Mycobacterium kansasii [15]): 0.25 µM (≈ 0.12 µg/mL); MIC99 (Mycobacterium kansasii [16]): 0.125 µM (≈ 0.0602 µg/mL); MIC99 [17]: 0.125 µM (≈ 0.0602 µg/mL); Activity (Pichia kudriavzevii): inactive; Activity (Staphylococcus aureus [18]): inactive; Activity (Enterococcus faecalis): inactive; Activity [19]: Toxic; viability at 48 h, 30 µM [20]: 95% |
| O=c1nc(N2CCN(CC3CCCCC3)CC2)sc2c([N+](=O)[O-])cc(C(F)(F)F)cc12 [MACOZINONE] | – | – | – | – | – | – | – | – | – | – | – | – | – | – | – | – | – | – | – | – | MIC [21]: 0.0004 µM (≈ 0.000183 µg/mL) |
